PMC6763203 (Molecular pharmaceutics, 2019)

Key:
[1] = Hepatic microsome stability assay; format: in vitro ADME, human
[2] = tested on: S. aureus ATCC 29213; test: Prevention of biofilm formation, microtiter dish assay; format: cell-based, Staphylococcus aureus; conditions: 2 μg/mL, 24 h
In short: (§1)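 Static biofilm prevention assay with S. aureus ATCC 29213 or MRSA clinical isolates from local hospitals in central China. Strains were grown in TSB plus 1% glucose in 96-well tissue-culture plates with test compound (0.0125–8 μg/mL) for 24 h. Wells were washed with sterile water and stained with 0.1% (w/v) crystal violet. Stain was solubilised in 95% ethanol and read at 540 nm. Results are reduction in biofilm mass, from three independent experiments in triplicate.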

[3] = tested on: MRSA; test: as above; format: cell-based, Staphylococcus aureus; conditions: for inhibition of biofilm formation: 0.0125–8 μg/mL, 24 h
In short: as §1

[4] = Hepatic microsome stability assay; format: in vitro ADME, mouse
[5] = Plasma protein binding by equilibrium dialysis; format: in vitro ADME, human; conditions: 5 μM, 37 °C, 6 hours
In short: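 Equilibrium dialysis with test compound at 5 μM initial in the plasma chamber against PBS in the receiver chamber. Shaken at 37 °C for 6 h. Samples from both chambers were matrix-matched to 1:1 plasma:PBS and quantified by LC-MS/MS. Fraction bound = ([plasma] – [PBS]) / [plasma]. Run in triplicate.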

[6] = tested on: MRSA; test: MRSA mouse peritonitis model; format: in vivo; conditions: for MRSA in blood or kidney of the survived mice: 14 days after administration
[7] = mouse, liver microsomes, pH 7.4

SMILES	Intrinsic Clearance ([1]; human liver microsomes)	reduction of biofilm formation [2]	inhibition of biofilm formation [3]	Intrinsic Clearance ([4]; mouse liver microsomes 1 mg/mL, 1 μM compound)	T1/2 ([4]; mouse liver microsomes 1 mg/mL, 1 μM compound, 37 °C)	Plasma Protein Binding, Bound [5]	Plasma Protein Binding, Free [5]	MRSA in blood or kidney of the survived mice [6]	mice survival ([6]; C57BL/6J mice, 50 mg/kg i.p. at 1 h and 5 h post infection, 14 days)	microsomal CLint at 1 μM ([1]; human, liver microsomes, pH 7.4)	biofilm reduction, comparison of PTM with PTM-2t [3]	half-life at 1 μM [4, 7]	microsomal CLint at 1 μM [4, 7]
CCSC1CC(=O)C(C)(CCC(=O)Nc2c(O)ccc(C(=O)O)c2O)C2C3CC4CC12CC4(C)O3 (centres unmarked) [2t]	32.0 µL/min/mg	over 95%	dose-dependently inhibited	46 µL/min/mg	15.0 min	35.0%	65.0%	a significant number of MRSAs was still present	80%	–	–	–	–
CC12C[C@@]34C=CC(=O)[C@@](C)(CCC(=O)Nc5c(O)ccc(C(=O)O)c5O)C3[C@H](CC1C4)O2 (some centres unmarked) [PTM, platensimycin, reference compound]	–	over 95%	dose-dependently inhibited	–	–	66.0%	–	–	–	14 µL/min/mg	reduced more biofilm from MRSA than PTM-2t	13.6 min	51 µL/min/mg
CN[C@H](CC(C)C)C(=O)N[C@H]1C(=O)N[C@@H](CC(N)=O)C(=O)N[C@H]2C(=O)N[C@H]3C(=O)N[C@H](C(=O)N[C@H](C(=O)O)c4cc(O)cc(O)c4-c4cc3ccc4O)[C@H](O)c3ccc(c(Cl)c3)Oc3cc2cc(c3O[C@@H]2O[C@H](CO)[C@@H](O)[C@H](O)[C@H]2O[C@H]2C[C@](C)(N)[C@H](O)[C@H](C)O2)Oc2ccc(cc2Cl)[C@H]1O [vancomycin, reference compound]	–	–	–	–	–	–	–	Only a few MRSA were present	–	–	–	–	–
